Activity calls are given as the source filed them. The calls are words filed in the database; no cut-off is given here.

The subject of data set [1] is PC-3. Kind of data set: Induction of autophagy in human PC3 cells transfected with mRFP-GFP-LC3 assessed as LC3 granulation of LC3 at 0.5 uM after 8 hrs by fluorescence microscopic analysis. Format: functional, cell-based. An outline of the steps:
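PC3 cells transfected with an mRFP-GFP-LC3 reporter plasmid, then treated 8 h with 1 μM test agent or 0.5 μM rapamycin (autophagy inducer). Imaged by confocal fluorescence microscopy: yellow puncta (overlapping red/green) scored as autophagosomes, red-only puncta as autolysosomes, since GFP is quenched in acidic lysosomes.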

Data set [2] deals with HeLa. Description: Cytotoxicity against human HeLa cells assessed as cell growth inhibition after 24 hrs by MTT assay. Format: functional, cell-based. An outline of the steps: (§1)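 Cells seeded 24 h in RPMI 1640 + 10% FBS. RWPE-1 was kept in K-SFM with bovine pituitary extract and EGF. Cells then exposed to compounds for 24 h at 37 °C, 5% CO2, with DMSO vehicle and docetaxel as positive control. MTT added for 4 h, absorbance read at 570 nm. Triplicate runs, IC50 reported as mean of three experiments.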

Data set [3] relates to PC-3. Description: Cytotoxicity against human PC3 cells assessed as cell growth inhibition after 24 hrs by MTT assay. The class given is functional, cell-based. To be noted: PC-3, 24 h. An outline of the steps:
as §1

Data set [4] relates to PC-3. Kind of data set: Induction of morphological changes in human PC3 cells assessed as formation of massive cytoplasmic vacuoles at 1 uM after 12 hrs by confocal microscopic analysis. The class given is functional, cell-based.
Data set [5] has as its system MDA-MB-231. Description: Cytotoxicity against human MDA-MB-231 cells assessed as cell growth inhibition after 24 hrs by MTT assay. To be noted: MDA-MB-231, 24 h. The class given is functional, cell-based. The essentials:
as §1

The subject of data set [6] is DU-145. Description: Cytotoxicity against human DU145 cells assessed as cell growth inhibition after 24 hrs by MTT assay. Format: functional, cell-based. As to conditions: DU-145, 24 h. The essentials: as §1
Data set [7] has as its system K562. Kind of data set: Cytotoxicity against human K562 cells assessed as cell growth inhibition after 24 hrs by MTT assay. As to conditions: K562, 24 h. Format: functional, cell-based. The essentials: as §1
Data set [8] relates to MCF7. Kind of data set: Cytotoxicity against human MCF7 cells assessed as cell growth inhibition after 24 hrs by MTT assay. Format: functional, cell-based. As to conditions: MCF7, 24 h. The essentials:
as §1

For data set [9], the system named is RWPE-1. Kind of data set: Cytotoxicity against human RWPE1 cells assessed as cell growth inhibition after 24 hrs by MTT assay. The class given is cell-based. As to conditions: RWPE-1, 24 h. An outline of the steps: as §1
The nature of data set [10]: Toxicity in athymic Balb/c mouse assessed as body weight loss at 15 mg/kg, ip administered every 2 days for 18 days. To be noted: in vivo. The class given is organism-based. The essentials:
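Male athymic BALB/c-nu mice bearing subcutaneous PC3M-luc-C6 xenografts, n = 5 per group. Dosing was 15 mg/kg i.p. every 2 days for 18 days versus placebo and docetaxel 15 mg/kg groups. Body weight was recorded over the treatment period.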

Data set [11] deals with PC-3M. Description: Antitumor activity against human PC3M-lluc-C6 cells xenografted in athymic Balb/c mouse assessed as tumor growth inhibition at 15 mg/kg, ip administered every 2 days measured on day 18. The class given is functional. As to conditions: read-out: TGI.
The test system of data set [12] is PC-3M. Description: Antitumor activity against human PC3M-lluc-C6 cells xenografted in athymic Balb/c mouse assessed as decrease in tumor burden by measuring photon intensity at 15 mg/kg, ip measured on day 18 by bioluminescence method (reference value: 2.332 x 10^10 photons/s/cm2). Format: functional.
Data set [13] has as its system PC-3M. Description: Antitumor activity against human PC3M-lluc-C6 cells xenografted in athymic Balb/c mouse assessed as decrease in tumor burden by measuring photon intensity at 15 mg/kg, ip measured on day 9 by bioluminescence method (reference value: 6.501 x 10^9 photons/s/cm2). The class given is functional.

For the compound `CO[C@H]1C[C@@H]2CC[C@@H](C)[C@@](O)(O2)C(=O)C(=O)N2CCCC[C@H]2C(=O)O[C@H]([C@H](C)C[C@@H]2CC[C@@H](O)[C@H](OC)C2)CC(=O)[C@H](C)/C=C(\C)[C@@H](O)[C@@H](OC)C(=O)[C@H](C)C[C@H](C)/C=C/C=C/C=C/1C`, in data set [1], the outcome was Active.

Take `C[C@@H]1C[C@@H](O)C[C@H]2c3cc(OCc4cccc(F)c4)c(OCc4cccc(F)c4)cc3CCN12`: the IC50 worked out at 1730 nM in [2]; 820 nM in data set [3]; 580 nM in data set [5]; 3850 nM in data set [6]; 1420 nM in [7]; 490 nM in [8]. Also, in [9], the half-maximal inhibitory concentration (IC50) is 1490 nM. In addition, the result in data set [4] was Active.

For `Cc1cc(C)cc(COc2cc3c(cc2OCc2cc(C)cc(C)c2)[C@@H]2C[C@@H](O)C[C@@H](C)N2CC3)c1` (racemic), the concentration for half-maximal inhibition (IC50) in data set [2] was 3240 nM; in data set [3] it was 720 nM; in data set [5], 1330 nM; in data set [6], 1510 nM; in data set [7], 2350 nM; in [8] it was 650 nM. For the same compound, in [9], the IC50 is 1350 nM. Moreover, the outcome in data set [4] was Active.

Turning to `CC(=O)O[C@@]12CO[C@@H]1C[C@H](O)[C@@]1(C)C(=O)[C@H](O)C3=C(C)[C@@H](OC(=O)[C@H](O)[C@@H](NC(=O)OC(C)(C)C)c4ccccc4)C[C@@](O)([C@@H](OC(=O)c4ccccc4)[C@H]21)C3(C)C` [DOCETAXEL ANHYDROUS], the Activity in data set [10] is 13.3 g; in data set [12], 1.92 ×10⁹ /s/cm2; in [13], 3.513 ×10⁹ /s/cm2. Moreover, the IC50 in [2] amounted to 61 nM; in [3], 13 nM; in data set [5] it was 32 nM; in data set [6], 26 nM; in data set [7] it was 39 nM; in data set [8], 22 nM. In addition, the IC50 in [9] stood at 1730 nM. Moreover, the outcome in [4] was inactive. In addition, the inhibition in vivo at 15 mg/kg in data set [11] amounted to 92%.

`C[C@@H]1C[C@@H](O)C[C@H]2c3cc(OCc4cc(C(F)(F)F)cc(C(F)(F)F)c4)c(OCc4cc(C(F)(F)F)cc(C(F)(F)F)c4)cc3CCN12`: the IC50 in data set [2] amounted to 2010 nM; in data set [3], 450 nM; in data set [5] it was 510 nM; in [6], 1740 nM; in data set [7] it was 1350 nM; in [8] it was 520 nM. For the same compound, in [9], the IC50 turned out to be 1150 nM. For the same compound, the result in data set [4] was Active.

Source of the values: ChEMBL document CHEMBL4425094, “Novel Benzo[a]quinolizidine Analogs Induce Cancer Cell Death through Paraptosis and Apoptosis” (J Med Chem, 2016).
